This series in a line: Toxicity liver stage against HepG2, at 10uM. Set-up: test concentration 10 uM, cell line HepG2-A16-CD81EGFP. The format is cell-based. The note with it: human, HepG2-A16-CD81EGFP cells; read-out: INHIBITION
The essentials: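 Uninfected HepG2-A16-CD81EGFP cells, 3 × 10^3 per well, 1536-well, plated on prespotted compound at 10 μM final, parasite-free screening media added to match infected plates; puromycin 10 μM positive, DMSO 0.5% negative; run in parallel with 48 h PbLuc assay at 37 °C, 5% CO2; viability by CellTiter-Glo luminescence, normalized to controls.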

For `Nc1nnnn1NCc1cccc(Cl)c1Cl`, the cytotoxicity at 10 µM was found to be 11.5%.
The value for `NCc1ccc(Oc2ccc(F)c(F)c2)cc1C(F)(F)F` was -0.587%.
For the compound `CC1N(c2cnn(C)c2)C(=O)COC12CCN(Cc1ccco1)CC2` (stereo not given), the cytotoxicity at 10 µM is 1.2%.
The value for `NCC1Cc2cc(F)cc(-c3cnccn3)c2O1` (stereo not given) was -9.78%; that for `CSc1ncc(CNC(C)c2cnn(-c3ccccc3)c2C)cn1` (stereo not given) was -3.63%.
The value for `CCN1CC2(CC1=O)CN(C(C)=O)CCN(C(=O)NC(C)C)C2` (stereo not given) was 8.95%; that for `CC(=O)N1CCC2(CC1)c1ncc(-c3ccc(F)cc3)n1CCN2C` was -101%.
The value for `Cc1ccc(C(=O)NC2CCCCNC2=O)c(=O)[nH]1` (stereo not given) was -5.49%.
As to `Cc1cnc(CNC(=O)[C@@]23CCO[C@@H]2CCN(C2CCCC2)C3)cn1`, the cytotoxicity at 10 µM was -110%.
In the case of `Cc1cc(C)c(C(=O)N2CCCC(O)(CN3CCCC3)C2)cc1C` (stereo not given), the cytotoxicity at 10 µM stood at 8.4%.
`COCCC1COC2(CCN(C(=O)C3CCCCC3)CC2)C1` (stereo not given): the cytotoxicity at 10 µM turned out to be 7.4%.
For the compound `CN1CCC2(CC1)CN(CC1CC1)CC21CCNC1=O` (stereo not given), the cytotoxicity at 10 µM turned out to be 2.02%.
The value for `CSCC[C@H](NC(=O)CCn1ccc2c(Br)cccc21)C(=O)O` was 0.633%; that for `COc1cc(Cl)c(NC(=O)NCCn2cccc2)cc1OC` was -0.473%; that for `O=C(Nc1ccccc1-c1ccccc1)NC1CCC2(C1)OCCO2` (stereo not given) was 8.84%.
The value for `CCc1nc(CN2CCN(C(=O)C3(C#N)CCCCC3)CC2)cs1` was -3.6%; that for `Cc1noc(C(C)C)c1C(=O)NCCN1CCCCCC1=O` was -9.07%.
The value for `CC(=O)N1CCCC1c1nccnc1NCc1cccnc1` (stereo not given) was -6.72%; that for `CC(C)(N)CN1CCC(c2nnc(CN3CCCC3)n2C2CC2)CC1` was 19.2%.
`CCO[C@H]1C[C@@H](O)C12CCN(C1CCN(c3ccccc3)CC1)CC2`: the cytotoxicity at 10 µM was 4.24%.
The value for `CC(=O)c1ccc(N2CCN(C(=O)NC(C)c3ccc(C)o3)CC2)cc1` (stereo not given) was 10.1%; that for `O=c1[nH]cc(Nc2ccc(Cl)cc2)c(=O)[nH]1` was 18.4%; that for `CC(C)(C)N1CC(C(=O)N2CCN(CCn3cncn3)CC2)CC1=O` (stereo not given) was -5.14%.
The value for `CCOc1ccc(C(=O)N(CCOC)Cc2c(C)nn(CC)c2C)o1` was -2.99%.
The value for `Cc1nn(C)cc1CNC(=O)c1cn(CCC2CCCCN2)nn1` (stereo not given) was -6.15%; that for `O=C(CCCc1ccccn1)N1CCSC2(CCCCC2)C1` was -3.71%.
On to `COc1ccc(CN2C[C@H](N3CCCC3=O)[C@@H]3OCCC[C@@H]32)cc1`, for which the cytotoxicity at 10 µM stood at 9.51%.
The value for `CCC1=N[C@@]2(CC[C@@H]3CN(C(=O)NCC(C)C)C[C@@H]32)C(=O)N1CC(C)C` was -3.64%; that for `O=C(NCc1csc(Br)c1)c1cnccn1` was -23.3%; that for `Cc1cc(NCC(=O)N(C)C(C)c2cccs2)c(C(N)=O)cc1F` (stereo not given) was -0.99%.
For the compound `O=C(c1cnccn1)N1CCCC2(COCCN(CC3CC3)C2)C1` (stereo not given), the cytotoxicity at 10 µM was determined as 1.39%.
The value for `Cn1cc(C2CCCN2C(=O)Cc2n[nH]c3ccccc23)cn1` (stereo not given) was 2.56%; that for `CN(Cc1ccccc1O)C(=O)NC1CCCN(c2ncccn2)C1` (stereo not given) was -0.421%; that for `Cn1cc(CN2CCCC(CCc3ccccc3C(F)(F)F)C2)cn1` (stereo not given) was -4.24%.
With `CC(=O)N[C@@H]1CN(Cc2ccccc2C#N)C[C@H]1c1ccc(C)cc1` the figure was -4.27%.
Take `Cc1nc(CNC2CCCN(c3cccnn3)C2)no1` (stereo not given): the cytotoxicity at 10 µM was -5.55%.
With `COCCNC(=O)c1nnc2ccc(N3CCOCC3)cc2n1` the figure was 10.8%.
With `Cc1ccc(C(O)CN(C)Cc2cnn(C)c2)cc1C` (stereo not given) the figure was -5.37%; with `Cc1ccc(C(=O)NCC2CCN(Cc3ccccc3C#N)C2)cn1` (stereo not given), 1.48%.
With `CN(CCCc1nccn1C)c1nccc(-c2cc(C(=O)O)ccn2)n1` the figure was -4.9%.
In the case of `O=C(COc1cccc2c1CCC2=O)NCCOc1ccccc1`, the cytotoxicity at 10 µM was determined as 10.5%.
With `CCCc1nc(CNC(=O)Cc2cc(C)no2)cs1` the figure was -11.5%; with `O=C(C1CCC1)N1CCN(Cc2ccc(F)cc2)[C@H]2CS(=O)(=O)C[C@H]21`, 1.65%; with `O=C(Nc1ccccc1-c1ccccc1)N1C[C@@H]2CNC[C@]2(C(=O)O)C1`, -40.5%.
The value for `O=C(NC1CCN(c2ncccc2F)C1)c1cccc(-n2ccnn2)c1` (stereo not given) was 7.49%.
With `Cc1nc(C)n(CC2CCCCN2Cc2cn3ccccc3n2)n1` (stereo not given) the figure was -4.47%; with `CC(=O)N1[C@H](Cn2cncn2)C[C@@H]2CN(C(=O)c3ccoc3)CC[C@@H]21`, -3.42%; with `CC(C)n1c2ccccc2c2c1cc(C(=O)NCCO)n2C(=O)N(C)C`, -93.8%.
With `Cc1nc2c(c(N[C@@H](CO)C(N)=O)n1)Cc1ccccc1OC2`, the cytotoxicity at 10 µM was 2.8%.
The value for `COCCN1C(=O)CC[C@@H]2[C@H]1CCN2C(=O)C1CCOCC1` was 9.67%; that for `COc1ccc(C)cc1NC(=O)Nc1cnc(N2CCCC2)nc1` was 6.62%; that for `O=C(CN1CCC(c2ccnn2CCO)CC1)NC1CCCC1` was -6.64%.
The value for `O=C1CCN(C(=O)NCC(c2ccccc2)c2ccccc2)CCN1` was -1.44%.
Turning to `Cc1ccc2c(c1)SCC(=O)N2CC(=O)N1CCC[C@H]1c1nc(C)no1`, the cytotoxicity at 10 µM was 7.95%.
With `CC(SCCS(C)(=O)=O)c1nc(Cc2ccc(F)cc2)no1` (stereo not given) the figure was 4.6%; with `CC(=O)N(Cc1ncc(C)o1)C1CCN(Cc2cccnc2)C1` (stereo not given), 15.3%; with `Cn1cc(CN2CCc3nc4sccc4c(=O)n3CC2)cn1`, -2.19%.
The value for `Cc1cnn(CC2CCCN2C(=O)c2c(C)noc2C)c1` (stereo not given) was -6.02%; that for `Cc1nn(C)c2ncc(S(=O)(=O)N3CCCC(C)CC3)cc12` (stereo not given) was 2.6%; that for `O=C(COc1coc(CN2CCOCC2)cc1=O)Nc1ccc(Cl)cc1` was -6.51%.
With `c1csc(-c2noc(CCCN3CCCC3Cn3cncn3)n2)c1` (stereo not given) the figure was -24.2%; with `COCC1CN(S(=O)(=O)Cc2ccc(C)cc2)Cc2c1cnn2C` (stereo not given), 3.51%; with `CCc1nc(C2CCCN(C(=O)c3cc(C(C)C)[nH]n3)C2)no1` (stereo not given), -1.24%.
With `CC(C)CC(=O)NC1CC2(CCN(CCF)CC2)Oc2ccccc21` (stereo not given), the cytotoxicity at 10 µM worked out at 1.08%.
The value for `CCN1CCCC(C)(C(=O)NCCc2n[nH]c(=O)[nH]2)C1` (stereo not given) was -1.76%; that for `COc1cc(C)c2c(c1C)C[C@@H](C(C)C(=O)O)CC2` (stereo not given in full) was 4.98%; that for `CC(=O)N1CCC(c2cncc(N3CCCCCC3)n2)CC1` was 11.3%.
The value for `CCCc1n[nH]c(C2CN(Cc3nnc(C4CC4)n3C)CCO2)n1` (stereo not given) was -2.36%; that for `CC(NC(=O)NCCC(=O)OC(C)(C)C)c1nncn1C` (stereo not given) was 2.49%; that for `O=C(N[C@@H]1CCNC[C@H]1O)c1cc(F)cc(Cl)c1` was -3.12%.

The values above are taken from ChEMBL document CHEMBL4513216, “Probing the Open Global Health Chemical Diversity Library for Multistage-Active Starting Points for Next-Generation Antimalarials” (ACS Infect Dis, 2020).
